Test results taken from ChEMBL document CHEMBL1240299, “C3-symmetric peptide scaffolds are functional mimetics of trimeric CD40L” (Nat Chem Biol, 2005).
Active and inactive are the calls of the source. The calls are words filed in the database; no cut-off is given here.

Molecular target: Tumor necrosis factor receptor superfamily member 5 (Homo sapiens, UniProt P25942)
Experiment: Binding affinity to human CD40 by surface plasmon resonance method
Outline: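 Biacore CM5 chip coated by amine coupling with anti-mouse Ig (~10,000 RU), which captured hCD40:mIg. Ligands were dissolved in water at 1 mM and diluted, then injected at several concentrations at 25 °C in HBS-EP (pH 7.4), 30 µl min⁻¹, 5 min association and 5 min dissociation. Regeneration was 50 mM HCl. Control-channel-subtracted sensorgrams were fitted to binding models.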

Chain of Tumor necrosis factor receptor superfamily member 5 (P25942 whole entry): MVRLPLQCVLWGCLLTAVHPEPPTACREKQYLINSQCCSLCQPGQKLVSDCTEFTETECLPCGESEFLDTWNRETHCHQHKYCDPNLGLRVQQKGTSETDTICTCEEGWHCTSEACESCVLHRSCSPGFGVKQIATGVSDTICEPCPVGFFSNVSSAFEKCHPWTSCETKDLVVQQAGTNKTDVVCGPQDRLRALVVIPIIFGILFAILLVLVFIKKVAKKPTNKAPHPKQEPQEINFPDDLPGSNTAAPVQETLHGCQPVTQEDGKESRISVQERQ

**Q.** With `NCCCC[C@H](N)C(=O)NCC(=O)N[C@@H](Cc1ccc(O)cc1)C(=O)N[C@@H](Cc1ccc(O)cc1)C(=O)NCCCCCC(=O)N[C@@H](CCCCNC(=O)CCCC[C@H]1SC[C@H]2NC(=O)N[C@H]21)C(=O)NCCCCCC(=O)NCCCC[C@@H]1CNC(=O)C[C@H](CCCCNC(=O)CCCCCNC(=O)[C@H](CCCCNC(=O)CCCC[C@H]2SC[C@H]3NC(=O)N[C@H]32)NC(=O)CCCCCNC(=O)[C@H](Cc2ccc(O)cc2)NC(=O)[C@H](Cc2ccc(O)cc2)NC(=O)CNC(=O)[C@@H](N)CCCCN)NC[C@H](CCCCNC(=O)CCCCCNC(=O)[C@H](CCCCNC(=O)CCCC[C@H]2SC[C@H]3NC(=O)N[C@H]32)NC(=O)CCCCCNC(=O)[C@H](Cc2ccc(O)cc2)NC(=O)[C@H](Cc2ccc(O)cc2)NC(=O)CNC(=O)[C@@H](N)CCCCN)NC(=O)C1` as the molecule, how does the Activity read?
**A.** The Activity was “Active”.
